In brackets after ≈: the same amount, converted by molar mass. Activity calls are given as the source filed them. The rule behind the calls is not given here.
Assays:
Aspergillus fumigatus = test: Antifungal activity against Aspergillus fumigatus NCIM 902 after 24 to 48 hrs by microbroth dilution method; type: functional
Summary of the method: (§1)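 Broth microdilution per CLSI. DMSO stock diluted 1:40 in YPG medium, then two-fold serial dilution across […] range. Inoculum: log-phase yeast cells (~2 × 10^4 cfu/mL) grown in YPG broth, or spores for phytopathogens. Incubated 24–48 h; growth read as absorbance at 600 nm. MIC is the lowest concentration giving >90% growth inhibition versus control; IC50 is the concentration giving 50% inhibition.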

Candida albicans [1] = test: Antifungal activity against Candida albicans NCIM 3471 after 24 to 48 hrs by microbroth dilution method; type: functional; summary of the method: as §1
Candida albicans [2] = test: Antifungal activity against Candida albicans NCIM 3557 after 24 to 48 hrs by microbroth dilution method; type: functional; summary of the method: as §1
Neurospora crassa = test: Antifungal activity against Neurospora crassa NCIM 870 after 24 to 48 hrs by microbroth dilution method; type: functional; summary of the method: as §1
[3] = Cytotoxicity against sheep RBC assessed as haemolytic activity at 1200 uM after 2 hrs by spectrophotometry; type: cell-based, Ovis aries, Erythrocyte; conditions: sheep red blood cells, read-out: Activity
Summary of the method: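 Sheep RBCs washed with PBS (pH 7.0), resuspended to a 4% suspension, mixed 1:1 with PBS containing test compound. Incubated 37 °C for 2 h, centrifuged 2000 rpm for 5 min, supernatant absorbance read at 545 nm. PBS set as 0% lysis and 0.1% Triton X-100 as 100%. Percent haemolysis calculated relative to these; triplicates averaged.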

Cryptococcus neoformans = test: Antifungal activity against Cryptococcus neoformans NCIM 3542 after 24 to 48 hrs by microbroth dilution method; type: functional; summary of the method: as §1
Nakaseomyces glabratus = test: Antifungal activity against Candida glabrata NCIM 3237 after 24 to 48 hrs by microbroth dilution method; type: functional; summary of the method: as §1
Candida albicans [4] = test: Antifungal activity against Candida albicans NCIM 3557 assessed as inhibition of 50% germ tube formation; type: functional
Fusarium oxysporum = test: Antifungal activity against Fusarium oxysporum NCIM 1043 after 24 to 48 hrs by microbroth dilution method; type: functional; summary of the method: as §1
Aspergillus niger = test: Antifungal activity against Aspergillus niger NCIM 628 after 24 to 48 hrs by microbroth dilution method; type: functional; summary of the method: as §1
Candida albicans [5] = test: Induction of ROS generation in Candida albicans NCIM 3557 at 25.2 to 100.6 uM after 60 mins by DCFH-DA staining-based fluorescence assay; type: functional, organism-based
Candida albicans [6] = test: Induction of ROS generation in Candida albicans NCIM 3557 at 50.3 to 201.2 uM after 200 mins by DHR123 staining-based fluorescence assay; type: functional, organism-based
Summary of the method: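 1×10^6 C. albicans NCIM3557 cells grown in YPG broth with compound at 37 °C for 200 min. Cells washed, then DHR123 added at […] final (from ethanol stock) in PBS for 30 min. Cells washed, resuspended in PBS, and fluorescence read (ex 480/em 525 nm) by epifluorescence microscopy. Untreated cells served as negative control and H2O2-treated cells as positive control.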

Row | MIC90 (Aspergillus fumigatus) [µM] | MIC90 (Candida albicans [1]) [µM] | MIC90 (Candida albicans [2]) [µM] | MIC90 (Neurospora crassa) [µM] | MIC90 (Cryptococcus neoformans) [µM] | MIC90 (Nakaseomyces glabratus) [µM] | Concentration for 50% inhibition of germ tube formation (IC50) (Candida albicans [4]) [µM] | MIC90 (Fusarium oxysporum) [µM] | MIC90 (Aspergillus niger) [µM] | Compound | hemolysis at 2 h, 1200 µM [3] [%] | Activity (Candida albicans [5]) | Activity (Candida albicans [6])
1 | > 600 | > 600 | > 600 | > 600 | > 600 | > 600 | 153.1 | > 600 | > 600 | CC1=CCC[C@@H]2[C@@](C)(CCC3=CC(=O)OC3OC(=O)OC(C)(C)C)[C@H](C)CC[C@@]12C (mixture of isomers) | < 15 |  | 
2 | > 600 | > 600 | > 600 | > 600 | > 600 | > 600 | 191.6 | > 600 | > 600 | C[C@@H]1CC[C@]2(C)[C@H](CC[C@@H]3O[C@@]32C)[C@@]1(C)CCC1=CC(=O)O[C@@H]1O | < 15 |  | 
3 | > 600 | > 600 | > 600 | > 600 | > 600 | > 600 | 177.8 | > 600 | > 600 | CC(=O)OC1OC(=O)C=C1CC[C@@]1(C)[C@H](C)CC[C@@]2(C)C(C)=CCC[C@H]12 (mixture of isomers) | < 15 |  | 
4 | 805 (≈ 256 µg/mL) | 805 (≈ 256 µg/mL) | 50.3 (≈ 16 µg/mL) | 201 (≈ 64.1 µg/mL) | 101 (≈ 32 µg/mL) | 805 (≈ 256 µg/mL) | 25.14 | 805 (≈ 256 µg/mL) | 805 (≈ 256 µg/mL) | CC1=CCC[C@@H]2[C@@](C)(CCC3=CC(=O)O[C@@H]3O)[C@H](C)CC[C@@]12C | < 15 | Active | Active

From ChEMBL document CHEMBL3414461, “Clerodane type diterpene as a novel antifungal agent from Polyalthia longifolia var. pendula” (Eur J Med Chem, 2015)
